From ChEMBL document CHEMBL1138267, “Identification of phosphinate dipeptide analog inhibitors directed against the Plasmodium falciparum M17 leucine aminopeptidase as lead antimalarial compounds” (J Med Chem, 2007)
pIC50, pKi: −log10 of the molar value.

Key:
[1] = Inhibition of Plasmodium falciparum recombinant M17 LAP
Summary of the method: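 His-tagged PfLAP expressed in baculovirus-infected Sf9 cells and Ni-agarose purified. The enzyme was Co2+-activated (1 mM CoCl2, 50 mM Tris-HCl pH 8.0, 20 min) and H-Leu-NHMec hydrolysis was read at ex 370/em 460 nm, 37 °C. Ki came from Dixon plots of initial rates (26 nM enzyme, 2.5–100 µM substrate, 2.44–78.13 nM inhibitor). For time-dependent binding, Ki* came from steady-state progress curves (2 µM substrate, 19.53–312.5 nM).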

Plasmodium falciparum [2] = experiment: Antimalarial activity after 48 hrs against multidrug-resistant Plasmodium falciparum Dd2 by [3H]hypoxanthine uptake; assay type: functional, organism-based
Plasmodium falciparum [3] = experiment: Antimalarial activity after 48 hrs against drug-sensitive Plasmodium falciparum 3D7 by [3H]hypoxanthine uptake; assay type: functional, organism-based
Plasmodium falciparum [4] = experiment: Antimalarial activity after 48 hrs against Plasmodium falciparum D10 by [3H]hypoxanthine uptake; assay type: functional, organism-based
Plasmodium chabaudi [5] = experiment: Antimalarial activity against Plasmodium chabaudi chabaudi in C57BL/6J mice (Mus musculus) assessed as parasitemia on day 14 at 0.1 mg, intraperitoneally for 4 days; assay type: functional
Mus musculus [6] = experiment: Toxicity in Plasmodium chabaudi chabaudi infected C57BL/6J mice (Mus musculus) at 2 mg, intraperitoneally twice daily after 7 days; assay type: organism-based; conditions: in vivo, ip, 168 h
Mus musculus [7] = experiment: Toxicity in Plasmodium chabaudi chabaudi infected C57BL/6J mice (Mus musculus) at 0.1 mg, intraperitoneally twice daily after 4 days; assay type: organism-based; conditions: in vivo, ip, 96 h
Plasmodium chabaudi [8] = experiment: Antimalarial activity against Plasmodium chabaudi chabaudi in C57BL/6J mice (Mus musculus) assessed as reduction of parasitemia on day 11 at 2 mg, intraperitoneally twice daily for 7 days relative to control; assay type: functional; design: scale not given: the % may be the effect or the level left
Plasmodium chabaudi [9] = experiment: Antimalarial activity against Plasmodium chabaudi chabaudi in C57BL/6J mice (Mus musculus) assessed as parasitemia on day 11 at 2 mg, intraperitoneally twice daily for 7 days; assay type: functional
Plasmodium chabaudi [10] = experiment: Antimalarial activity against Plasmodium chabaudi chabaudi in C57BL/6J mice (Mus musculus) assessed as parasitemia on day 8 at 2 mg, intraperitoneally twice daily for 7 days; assay type: functional

SMILES | pKi [1] | pIC50 (Plasmodium falciparum [2]) | pIC50 (Plasmodium falciparum [3]) | pIC50 (Plasmodium falciparum [4]) | Activity (Plasmodium chabaudi [5]) [%] | Activity (Mus musculus [6]) | Activity (Mus musculus [7]) | Activity (Plasmodium chabaudi [8]) [%] | Activity (Plasmodium chabaudi [9]) [%] | Activity (Plasmodium chabaudi [10]) [%]
N[C@H](CCc1ccccc1)P(=O)(O)C[C@@H](Cc1ccc(O)cc1)C(=O)O | 7.98 | 4.89 | 4.72 | 4.33 | – | – | – | – | – | –
CCN(CC)CCCC(C)Nc1ccnc2cc(Cl)ccc12 (stereo not given) [CHLOROQUINE] | – | – | – | – | 6.9 | Non-toxic | Non-toxic | – | – | –
CC(C)C[C@H](CP(=O)(O)[C@H](N)CC(C)C)C(=O)O | 7.01 | < 4.00 | < 4.00 | < 4.00 | – | – | – | – | – | –
N[C@H](CCc1ccccc1)P(=O)(O)C[C@@H](Cc1ccccc1)C(=O)O | 7.88 | 4.70 | 4.62 | 4.34 | – | Non-toxic | Non-toxic | 92 | 3.6 | –
N[C@H](CCc1ccccc1)P(=O)(O)CCC(=O)O | 6.28 | < 4.00 | < 4.00 | < 4.00 | – | – | – | – | – | –
CC(C)C[C@H](NC(=O)[C@@H](O)[C@H](N)Cc1ccccc1)C(=O)O.Cl [BESTATIN HYDROCHLORIDE] | 7.60 | 4.92 | 5.10 | 4.96 | – | Non-toxic | Non-toxic | – | – | 29.7
